In ChEMBL document CHEMBL1150264, “Design and microwave-assisted synthesis of novel macrocyclic peptides active at melanocortin receptors: discovery of potent and selective hMC5R receptor antagonists” (J Med Chem, 2008):
Active and inactive are the calls of the source. The calls are words filed in the database; no cut-off is given here.

How the values were obtained:
[1] = target: T1, Melanocyte-stimulating hormone receptor (Homo sapiens, UniProt Q01726); experiment: Agonist activity at human melanocortin 1 receptor expressed in HEK293 cells assessed as cAMP accumulation at 10 uM realtive to MT2; assay type: functional, cell-based
Outline: (§1)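 cAMP accumulation assay in stably transfected HEK293 cells: 0.5 mM IBMX preincubation, 3 min ligand exposure at 37 °C, [3H]cAMP/PKA binding read-out against a standard curve. The cAMP produced at 10 μM ligand is expressed as percent of that produced by 10 μM MT-II (% max effect).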
Target sequence in this assay (Q01726 whole entry, looked up): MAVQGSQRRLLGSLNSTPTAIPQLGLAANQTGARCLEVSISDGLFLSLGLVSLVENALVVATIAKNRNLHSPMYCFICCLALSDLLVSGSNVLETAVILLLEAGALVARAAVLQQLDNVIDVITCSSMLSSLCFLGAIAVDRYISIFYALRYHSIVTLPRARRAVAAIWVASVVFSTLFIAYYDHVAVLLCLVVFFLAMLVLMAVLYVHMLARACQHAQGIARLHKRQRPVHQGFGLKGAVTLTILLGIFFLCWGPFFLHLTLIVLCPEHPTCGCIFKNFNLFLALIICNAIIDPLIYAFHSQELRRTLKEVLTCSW

[2] = target: T1, Melanocyte-stimulating hormone receptor; experiment: Displacement of [125I]-[Nle4, D-Phe7]alpha-MSH from human melanocortin 1 receptor expressed in HEK293 cells at 10 uM; assay type: cell-based
Target sequence in this assay (Q01726 whole entry, looked up): as above

Melanocortin receptor 5 [3] = target: T2, Melanocortin receptor 5 (Homo sapiens, UniProt P33032); experiment: Displacement of [125I]-[Nle4, D-Phe7]alpha-MSH from human melanocortin 5 receptor expressed in HEK293 cells at 10 uM; assay type: cell-based
[4] = target: T1, Melanocyte-stimulating hormone receptor; experiment: Agonist activity at human melanocortin 1 receptor expressed in HEK293 cells assessed as cAMP accumulation at 10 uM; assay type: functional, cell-based; outline: as §1
Target sequence in this assay (Q01726 whole entry, looked up): as above

Melanocortin receptor 4 [5] = target: T3, Melanocortin receptor 4 (Homo sapiens, UniProt P32245); experiment: Agonist activity at human melanocortin 4 receptor expressed in HEK293 cells assessed as cAMP accumulation at 10 uM; assay type: functional, cell-based; outline: as §1
Melanocortin receptor 3 [6] = target: T4, Melanocortin receptor 3 (Homo sapiens, UniProt P41968); experiment: Displacement of [125I]-[Nle4, D-Phe7]alpha-MSH from human melanocortin 3 receptor expressed in HEK293 cells at 10 uM; assay type: cell-based
Melanocortin receptor 4 [7] = target: T3, Melanocortin receptor 4; experiment: Displacement of [125I]-[Nle4, D-Phe7]alpha-MSH from human melanocortin 4 receptor expressed in HEK293 cells at 10 uM; assay type: cell-based
Melanocortin receptor 3 [8] = target: T4, Melanocortin receptor 3; experiment: Agonist activity at human melanocortin 3 receptor expressed in HEK293 cells assessed as cAMP accumulation at 10 uM; assay type: functional, cell-based; outline: as §1
Melanocortin receptor 5 [9] = target: T2, Melanocortin receptor 5; experiment: Agonist activity at human melanocortin 5 receptor expressed in HEK293 cells assessed as cAMP accumulation at 10 uM realtive to MT2; assay type: functional, cell-based; outline: as §1
Melanocortin receptor 4 [10] = target: T3, Melanocortin receptor 4; experiment: Agonist activity at human melanocortin 4 receptor expressed in HEK293 cells assessed as cAMP accumulation at 10 uM realtive to MT2; assay type: functional, cell-based; outline: as §1
Melanocortin receptor 5 [11] = target: T2, Melanocortin receptor 5; experiment: Agonist activity at human melanocortin 5 receptor expressed in HEK293 cells assessed as cAMP accumulation at 10 uM; assay type: functional, cell-based; outline: as §1
Melanocortin receptor 3 [12] = target: T4, Melanocortin receptor 3; experiment: Agonist activity at human melanocortin 3 receptor expressed in HEK293 cells assessed as cAMP accumulation at 10 uM realtive to MT2; assay type: functional, cell-based; outline: as §1
Melanocortin receptor 3 [13] = target: T4, Melanocortin receptor 3; experiment: Agonist activity at human melanocortin 3 receptor expressed in HEK293 cells assessed as cAMP accumulation; assay type: functional, cell-based; details: hek293
Outline: (§2)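 Stably transfected HEK293 cells seeded 48 h before assay (50000 cells/well), rinsed, preincubated 1 min at 37 °C in Earle's balanced salt solution with 0.5 mM IBMX, then given peptide at varying concentrations for 3 min at 37 °C. Stopped with ice-cold Tris/EDTA and boiling 7 min. cAMP measured by [3H]cAMP competition for PKA against a standard curve. EC50 by nonlinear least-squares fit, mean of two experiments in triplicate.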

Melanocortin receptor 3 [14] = target: T4, Melanocortin receptor 3; experiment: Displacement of [125I]-[Nle4, D-Phe7]alpha-MSH from human melanocortin 3 receptor expressed in HEK293 cells; assay type: cell-based
Outline: (§3)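 Whole HEK293 cells stably expressing each hMCR, seeded 48 h before assay (50000 cells/well), washed in MEM with 25 mM bicarbonate. Cells incubated 40 min at 37 °C with unlabeled peptide plus [125I]-NDP-α-MSH (33.06 pM, 20000 cpm/well) in MEM, 25 mM HEPES pH 7.4, 0.2% BSA, 1 mM 1,10-phenanthroline, leupeptin, bacitracin. Cells washed, lysed with NaOH/Triton X-100, and gamma-counted. IC50 by nonlinear fit, two experiments in triplicate […].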

[15] = target: T1, Melanocyte-stimulating hormone receptor; experiment: Agonist activity at human melanocortin 1 receptor expressed in HEK293 cells assessed as cAMP accumulation; assay type: functional, cell-based; outline: as §2
Target sequence in this assay (Q01726 whole entry): as the sequence (Q01726 whole entry, looked up) above

[16] = target: T1, Melanocyte-stimulating hormone receptor; experiment: Displacement of [125I]-[Nle4, D-Phe7]alpha-MSH from human melanocortin 1 receptor expressed in HEK293 cells; assay type: cell-based; outline: as §3
Target sequence in this assay (Q01726 whole entry): as the sequence (Q01726 whole entry, looked up) above

Melanocortin receptor 5 [17] = target: T2, Melanocortin receptor 5; experiment: Displacement of [125I]-[Nle4, D-Phe7]alpha-MSH from human melanocortin 5 receptor expressed in HEK293 cells; assay type: cell-based; outline: as §3

T4 sequence (P41968 whole entry): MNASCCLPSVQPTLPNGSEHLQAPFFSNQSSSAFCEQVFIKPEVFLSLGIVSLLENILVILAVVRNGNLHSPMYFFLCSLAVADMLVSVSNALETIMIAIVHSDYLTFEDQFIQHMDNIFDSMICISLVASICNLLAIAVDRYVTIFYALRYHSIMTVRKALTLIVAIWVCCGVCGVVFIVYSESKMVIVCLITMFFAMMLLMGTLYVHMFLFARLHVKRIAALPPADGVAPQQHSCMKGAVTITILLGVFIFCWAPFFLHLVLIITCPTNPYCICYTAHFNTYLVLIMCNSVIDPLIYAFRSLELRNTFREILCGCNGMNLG
T3 sequence (P32245 whole entry): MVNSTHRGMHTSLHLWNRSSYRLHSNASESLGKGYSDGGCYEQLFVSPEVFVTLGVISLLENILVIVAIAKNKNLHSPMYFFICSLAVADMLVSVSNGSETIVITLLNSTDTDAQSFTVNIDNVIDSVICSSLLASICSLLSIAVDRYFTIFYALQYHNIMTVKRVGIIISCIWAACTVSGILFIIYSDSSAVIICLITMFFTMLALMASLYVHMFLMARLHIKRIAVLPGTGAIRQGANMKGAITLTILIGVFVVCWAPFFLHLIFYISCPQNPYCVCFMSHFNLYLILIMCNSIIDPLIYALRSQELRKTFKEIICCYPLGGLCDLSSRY
T2 sequence (P33032 whole entry): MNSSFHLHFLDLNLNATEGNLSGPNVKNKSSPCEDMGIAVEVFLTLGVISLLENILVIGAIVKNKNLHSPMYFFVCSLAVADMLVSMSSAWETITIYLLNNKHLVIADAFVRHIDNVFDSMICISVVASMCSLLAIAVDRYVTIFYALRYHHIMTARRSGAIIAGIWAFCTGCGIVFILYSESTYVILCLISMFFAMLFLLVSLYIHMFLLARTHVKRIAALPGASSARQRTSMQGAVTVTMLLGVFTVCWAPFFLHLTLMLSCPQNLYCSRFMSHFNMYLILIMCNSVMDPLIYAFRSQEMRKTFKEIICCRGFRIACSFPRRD

SMILES: N=C(N)NCCC[C@@H]1NC(=O)[C@@H](Cc2ccccc2)NC(=O)[C@H](Cc2cnc[nH]2)NC(=O)c2cc([N+](=O)[O-])ccc2SC[C@@H](C(N)=O)NC(=O)[C@@H](Cc2ccccc2)NC1=O
- Activity [1]: 0%
- Activity [2]: inactive
- Activity (Melanocortin receptor 5 [3]): inactive
- Activity [4]: inactive
- Activity (Melanocortin receptor 4 [5]): inactive
- Activity (Melanocortin receptor 3 [6]): inactive
- Activity (Melanocortin receptor 4 [7]): inactive
- Activity (Melanocortin receptor 3 [8]): inactive
- Activity (Melanocortin receptor 5 [9]): 0%
- Activity (Melanocortin receptor 4 [10]): 0%
- Activity (Melanocortin receptor 5 [11]): inactive
- Activity (Melanocortin receptor 3 [12]): 0%

SMILES: NC(=O)[C@@H]1CSc2ccc([N+](=O)[O-])cc2C(=O)N[C@@H](Cc2cnc[nH]2)C(=O)N[C@@H](Cc2ccc(N)cc2)C(=O)N[C@@H](CCCN=C(N)N)C(=O)N[C@@H](Cc2c[nH]c3ccccc23)C(=O)N1
- EC50 (Melanocortin receptor 3 [13]): 150 nM
- IC50 (Melanocortin receptor 3 [14]; hek293): > 1000 nM
- EC50 ([15]; hek293): > 1000 nM
- IC50 ([16]; hek293): > 10000 nM

SMILES: N=C(N)NCCC[C@@H]1NC(=O)[C@@H](Cc2ccccc2)NC(=O)[C@H](Cc2cnc[nH]2)NC(=O)c2cc([N+](=O)[O-])ccc2SC[C@@H](C(N)=O)NC(=O)[C@H](Cc2ccccc2)NC1=O
- Activity [1]: 0%
- Activity (Melanocortin receptor 5 [3]): inactive
- Activity [4]: inactive
- Activity (Melanocortin receptor 4 [5]): inactive
- Activity (Melanocortin receptor 3 [6]): inactive
- Activity (Melanocortin receptor 4 [7]): inactive
- IC50 [16]: > 1000 nM
- Activity (Melanocortin receptor 3 [8]): inactive
- Activity (Melanocortin receptor 5 [9]): 0%
- Activity (Melanocortin receptor 4 [10]): 0%
- Activity (Melanocortin receptor 5 [11]): inactive
- Activity (Melanocortin receptor 3 [12]): 0%

SMILES: N=C(N)NCCC[C@@H]1NC(=O)[C@@H](Cc2ccccc2)NC(=O)[C@H]2CCCN2C(=O)c2cc([N+](=O)[O-])ccc2SC[C@@H](C(N)=O)NC(=O)[C@H](Cc2c[nH]c3ccccc23)NC1=O
- Activity [1]: 0%
- Activity (Melanocortin receptor 5 [3]): inactive
- Activity [4]: inactive
- Activity (Melanocortin receptor 4 [5]): inactive
- Activity (Melanocortin receptor 3 [6]): inactive
- Activity (Melanocortin receptor 4 [7]): inactive
- IC50 ([16]; hek293): > 1500 nM
- Activity (Melanocortin receptor 3 [8]): inactive
- Activity (Melanocortin receptor 5 [9]): 0%
- Activity (Melanocortin receptor 4 [10]): 0%
- Activity (Melanocortin receptor 5 [11]): inactive
- Activity (Melanocortin receptor 3 [12]): 0%

SMILES: N=C(N)NCCC[C@@H]1NC(=O)[C@@H](Cc2ccccc2)NC(=O)[C@H](Cc2cnc[nH]2)NC(=O)c2cc([N+](=O)[O-])ccc2SC[C@@H](C(N)=O)NC(=O)[C@@H](Cc2ccc3ccccc3c2)NC1=O
- Activity [1]: 0%
- Activity [2]: inactive
- Activity (Melanocortin receptor 5 [3]): inactive
- Activity [4]: inactive
- Activity (Melanocortin receptor 4 [5]): inactive
- Activity (Melanocortin receptor 4 [7]): inactive
- Activity (Melanocortin receptor 5 [9]): 0%
- Activity (Melanocortin receptor 4 [10]): 0%
- Activity (Melanocortin receptor 5 [11]): inactive
- Activity (Melanocortin receptor 3 [12]): 75%

SMILES: N=C(N)NCCC[C@@H]1NC(=O)[C@@H](Cc2ccccc2)NC(=O)[C@H]2C[C@@H](O)CN2C(=O)c2cc([N+](=O)[O-])ccc2SC[C@@H](C(N)=O)NC(=O)[C@H](Cc2c[nH]c3ccccc23)NC1=O
- Activity [1]: 0%
- Activity [2]: inactive
- Activity (Melanocortin receptor 5 [3]): inactive
- Activity [4]: inactive
- Activity (Melanocortin receptor 4 [5]): inactive
- Activity (Melanocortin receptor 3 [6]): inactive
- Activity (Melanocortin receptor 4 [7]): inactive
- Activity (Melanocortin receptor 3 [8]): inactive
- Activity (Melanocortin receptor 5 [9]): 0%
- Activity (Melanocortin receptor 4 [10]): 0%
- Activity (Melanocortin receptor 5 [11]): inactive
- Activity (Melanocortin receptor 3 [12]): 0%

SMILES: NCCC[C@@H]1NC(=O)[C@@H](Cc2ccccc2)NC(=O)[C@H](Cc2cnc[nH]2)NC(=O)c2cc([N+](=O)[O-])ccc2SC[C@@H](C(N)=O)NC(=O)[C@H](Cc2c[nH]c3ccccc23)NC1=O
- Activity [1]: 0%
- Activity [2]: inactive
- Activity (Melanocortin receptor 5 [3]): inactive
- Activity [4]: inactive
- Activity (Melanocortin receptor 4 [5]): inactive
- Activity (Melanocortin receptor 3 [6]): inactive
- Activity (Melanocortin receptor 4 [7]): inactive
- Activity (Melanocortin receptor 3 [8]): inactive
- Activity (Melanocortin receptor 5 [9]): 0%
- Activity (Melanocortin receptor 4 [10]): 0%
- Activity (Melanocortin receptor 5 [11]): inactive
- Activity (Melanocortin receptor 3 [12]): 0%

SMILES: NC(=O)[C@@H]1CSc2ccc([N+](=O)[O-])cc2C(=O)N[C@@H](Cc2cnc[nH]2)C(=O)N[C@H](Cc2ccc3ccccc3c2)C(=O)N[C@@H](CCCN=C(N)N)C(=O)N[C@@H](Cc2c[nH]c3ccccc23)C(=O)N1
- IC50 (Melanocortin receptor 5 [17]): 760 nM
- IC50 (Melanocortin receptor 3 [14]): 190 nM
- EC50 [15]: > 10000 nM
- IC50 [16]: 760 nM
